The text below walks through data of ChEMBL document CHEMBL3351406, “Synthesis and biological evaluation of the [d-MeAla(11)]-epimer of coibamide A” (Bioorg Med Chem Lett, 2015).

Where a SMILES comes first, the peptide text is derived from it. Bridges are numbered along the chain shown (N, C = ends). [ ]: non-standard residue; d: D form. The star is where a group is joined. NMe2Val = CC(C)[C@@H](C(=O)*)N(C)C; NMeI = CC[C@H](C)[C@H](NC)C(=O)O; NMeT = CN[C@H](C(=O)O)[C@@H](C)O; NMeL = CN[C@@H](CC(C)C)C(=O)O; Hiv = CC(C)[C@H](O)C(=O)O; NMeS = CN[C@@H](CO)C(=O)O; NMeA = CN[C@@H](C)C(=O)O; dNMeA = CN[C@H](C)C(=O)O

What all share (format): functional, cell-based
Test [1] relates to MDA-MB-231. In words: Cytotoxicity against human MDA-MB-231 cells assessed as growth inhibition after 72 hrs by MTT assay. The conditions noted are these: MDA-MB-231, 72 h. A digest of the protocol: (§1)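 Media: PC-3 in DMEM with 10% FBS, 2 mM L-glutamine and penicillin/streptomycin; SF-295, MDA-MB-231 and H292 in RPMI-1640 with 10% FBS, 2 mM L-glutamine, 1 mM pyruvate and penicillin/streptomycin. Cells were seeded at 3,000 per well 16 h before adding compound or DMSO vehicle, then kept 72 h at 5% CO2. Viability was measured by MTT, normalised to vehicle-treated cells as 100%.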
A general note: Tetrazolium dyes change colour on reduction, which living cells bring about.

Test [2] in a line: Cytotoxicity against human PC3 cells assessed as growth inhibition after 72 hrs by MTT assay. The conditions noted are these: PC-3, 72 h. A digest of the protocol: as §1
The subject of test [3] is SF-295. In words: Cytotoxicity against human SF295 cells assessed as growth inhibition after 72 hrs by MTT assay. The conditions noted are these: SF-295, 72 h. A digest of the protocol:
as §1

In test [4] the test system is NCI-H292. Briefly: Cytotoxicity against human NCI-H292 cells assessed as growth inhibition after 72 hrs by MTT assay. The conditions noted are these: NCI-H292, 72 h. A digest of the protocol:
as §1

In test [5] the test system is A549. In words: Cytotoxicity against human A549 cells assessed as growth inhibition after 72 hrs by MTS assay. The conditions noted are these: A549, 72 h. A digest of the protocol:
(§2)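 Seeding per well: A549 500 cells (DMEM), HCT-116 5000 (McCoy's 5A), MCF-7 5000 (EMEM), B16 2000 (DMEM). All media had 10% FBS; cells kept at 37 °C, 5% CO2. Cells settled 6 h, then received compounds pre-diluted 250-fold from DMSO into medium, and were exposed 72 h. Wells were washed with phenol-red-free medium, given MTS for 40 min, and read at 490 nm absorbance.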

The subject of test [6] is B16. In words: Cytotoxicity against mouse B16 cells assessed as growth inhibition after 72 hrs by MTS assay. The conditions noted are these: B16, 72 h. A digest of the protocol:
as §2

Test [7] is described as follows: Cytotoxicity against human HCT116 cells assessed as growth inhibition after 72 hrs by MTS assay. The conditions noted are these: HCT-116, 72 h. A digest of the protocol:
as §2

Test [8] has as its system MCF7. Briefly: Cytotoxicity against human MCF7 cells assessed as growth inhibition after 72 hrs by MTS assay. The conditions noted are these: MCF7, 72 h. A digest of the protocol:
as §2

As a reminder, the IC50 is the concentration at which inhibition is half-maximal. On to `CC[C@H](C)[C@H]1C(=O)N[C@@H](C)C(=O)N(C)[C@@H](CC(C)C)C(=O)N[C@@H](Cc2ccc(OC)cc2)C(=O)N(C)[C@@H](C)C(=O)O[C@H](C)[C@H](N(C)C(=O)[C@H](CC(C)C)N(C)C(=O)[C@H](COC)N(C)C(=O)[C@@H](OC(=O)[C@H](C(C)C)N(C)C)C(C)C)C(=O)N(C)[C@@H](COC)C(=O)N1C` (NMe2Val-[Hiv][NMeS](Me)[NMeL][NMeT][NMeS](Me)[NMeI]A[NMeL]Y(Me)[NMeA]; ester 4-C), for which the IC50 in test [1] came out at 66 nM; in test [2] it was 80 nM; in test [3] it was 219 nM; in test [4], 124 nM.

As for `CC[C@H](C)[C@H]1C(=O)N[C@@H](C)C(=O)N(C)[C@@H](CC(C)C)C(=O)N[C@@H](Cc2ccc(OC)cc2)C(=O)N(C)[C@H](C)C(=O)O[C@H](C)[C@H](N(C)C(=O)[C@H](CC(C)C)N(C)C(=O)[C@H](COC)N(C)C(=O)[C@@H](OC(=O)[C@H](C(C)C)N(C)C)C(C)C)C(=O)N(C)[C@@H](COC)C(=O)N1C` (NMe2Val-[Hiv][NMeS](Me)[NMeL][NMeT][NMeS](Me)[NMeI]A[NMeL]Y(Me)[dNMeA]; ester 4-C), the IC50 in test [5] came out at 19 nM; in test [1] it was 545 nM; in test [6], 54.4 nM; in test [7], 44.6 nM; in test [2], 424 nM; in test [8] it was 48.6 nM. For the same compound, the half-maximal inhibitory concentration (IC50) in test [3] was determined as 816 nM; in test [4] it was 610 nM.
